Results: ChEMBL document CHEMBL3244300, “Pyrimidinylpropenamides as antitumor agents. Analogues of the antibiotic sparsomycin” (1977)
In brackets after ≈: the same amount, converted by molar mass. Activity calls are given as the source filed them. The calls are words filed in the database; no cut-off is given here.

Tests used:
Format in all cases: functional
P388 [1] = assay: Antitumor activity against mouse P388 cells allografted in mouse assessed as increase in life span at 40 mg/kg, ip qd administered on day 1 to day 9 relative to control; conditions: route intraperitoneal
Method in brief: (§1)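 NCI Division of Cancer Treatment standard P-388 lymphocytic leukaemia protocol in mice. Drug given intraperitoneally once daily on days 1–9, with dose in mg/kg. The vehicle was water, saline or propylene glycol depending on the compound. T/C = (mean or median survival of treated ÷ control survival) × 100.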

KB = assay: Cytotoxicity against human KB cells assessed as growth inhibition; conditions: for EC50: Homo sapiens, KB, read-out: ED50 (the source's name)
Method in brief: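 KB cell culture run under standard National Cancer Institute Division of Cancer Treatment protocols. Compounds were dissolved in water or propylene glycol as vehicle, depending on the compound. ED50 is the dose that inhibits growth to 50% of control growth, in μg/ml.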

P388 [2] = assay: Antitumor activity against mouse P388 cells allografted in mouse assessed as increase in life span at 38.4 mg/kg, ip qd administered on day 1 to day 9 relative to control; conditions: route intraperitoneal; method in brief: as §1
P388 [3] = assay: Antitumor activity against mouse P388 cells allografted in mouse assessed as increase in life span at 400 mg/kg, ip qd administered on day 1 to day 9 relative to control; conditions: route intraperitoneal; method in brief: as §1
P388 [4] = assay: Antitumor activity against mouse P388 cells allografted in mouse assessed as increase in life span at 0.3 mg/kg, ip qd administered on day 1 to day 9 relative to control; conditions: route intraperitoneal; method in brief: as §1
P388 [5] = assay: Antitumor activity against mouse P388 cells allografted in mouse assessed as increase in life span at 100 mg/kg, ip qd administered on day 1 to day 9 relative to control; conditions: route intraperitoneal; method in brief: as §1
P388 [6] = assay: Antitumor activity against mouse P388 cells allografted in mouse assessed as increase in life span at 5 mg/kg, ip qd administered on day 1 to day 9 relative to control; conditions: route intraperitoneal; method in brief: as §1
P388 [7] = assay: Antitumor activity against mouse P388 cells allografted in mouse assessed as increase in life span at 256 mg/kg, ip qd administered on day 1 to day 9 relative to control; conditions: route intraperitoneal; method in brief: as §1
P388 [8] = assay: Antitumor activity against mouse P388 cells allografted in mouse assessed as increase in life span at 6.25 mg/kg, ip qd administered on day 1 to day 9 relative to control; conditions: route intraperitoneal; method in brief: as §1

Cc1[nH]c(=O)[nH]c(=O)c1/C=C/C(=O)NC(CO)C[S+](C)[O-].O (stereo in doubt; 10c)
T/C (P388 [1]): 100%
ED50 (KB): >100 µg/mL

CSCSCC(CO)NC(=O)/C=C/c1c(C)nc(O)nc1O (racemic) [listing 1 of 2 here]
T/C (P388 [2]): 92%

CSCSCC(CO)NC(=O)/C=C/c1c(C)nc(O)nc1O (single isomer, unassigned; (-))
T/C (P388 [3]; 400 mg/kg): 86%
ED50 (KB): >100 µg/mL

CSCC(CO)NC(=O)/C=C/c1c(C)[nH]c(=O)[nH]c1=O (single isomer, unassigned; (-))
T/C (P388 [3]; 400 mg/kg): 69%
EC50 (KB): > 100 µg/mL

Cc1[nH]c(=O)[nH]c(=O)c1/C=C/C(=O)NC(CO)C[S+]([O-])Cc1ccccc1.O (single isomer, unassigned; (-))
T/C (P388 [3]): 93%
EC50 (KB): 88 µg/mL

CSCSCC(CO)NC(=O)/C=C/c1c(C)nc(O)nc1O (racemic) [listing 2 of 2 here]
ED50 (KB): inactive

CSC[S+]([O-])C[C@H](CO)NC(=O)/C=C/c1c(C)[nH]c(=O)[nH]c1=O (stereo not given in full)
T/C (P388 [4]): 156%
EC50 (KB): 0.08 µg/mL (≈ 0.221 µM)

CCCCCCCCCCSCC(CO)NC(=O)/C=C/c1c(C)[nH]c(=O)[nH]c1=O (racemic)
T/C (P388 [5]): 155%

Cc1[nH]c(=O)[nH]c(=O)c1/C=C/C(=O)NC(CO)C[S+]([O-])C(C)C.O (single isomer, unassigned; (-))
T/C (P388 [3]): 113%
EC50 (KB): > 100 µg/mL

Cc1[nH]c(=O)[nH]c(=O)c1/C=C/C(=O)NC(CO)CSCc1ccccc1 (single isomer, unassigned; (-))
T/C (P388 [3]): 95%
EC50 (KB): > 100 µg/mL

Cc1[nH]c(=O)[nH]c(=O)c1/C=C/C(=O)NC(CO)C[S+]([O-])C[S+](C)[O-].O (racemic)
EC50 (KB): 2.4 µg/mL
T/C (P388 [6]): 137%

Cc1[nH]c(=O)[nH]c(=O)c1/C=C/C(=O)NC(CO)C[S+](C)[O-].O (racemic)
T/C (P388 [7]): 137%
ED50 (KB): 1.5 µg/mL

Cc1[nH]c(=O)[nH]c(=O)c1/C=C/C(=O)NC(CO)CSC(C)C (stereo not given)
T/C (P388 [3]): 89%
EC50 (KB): > 100 µg/mL

CCCCCCCCCC[S+]([O-])CC(CO)NC(=O)/C=C/c1c(C)nc(O)nc1O (racemic)
T/C (P388 [8]): 153%

CCCCSCC(CO)NC(=O)/C=C/c1c(C)[nH]c(=O)[nH]c1=O (single isomer, unassigned; (-))
EC50 (KB): 27 µg/mL (≈ 79.1 µM)

CSCC(CO)NC(=O)/C=C/c1c(C)[nH]c(=O)[nH]c1=O (racemic)
T/C (P388 [3]; 400 mg/kg): 88%

CCCC[S+]([O-])CC(CO)NC(=O)/C=C/c1c(C)[nH]c(=O)[nH]c1=O (racemic)
EC50 (KB): 1.2 µg/mL (≈ 3.36 µM)
T/C (P388 [6]): 161%

CSCSCC(CO)NC(=O)/C=C/c1c(C)nc(O)nc1O (single isomer, unassigned; (+))
T/C (P388 [3]; 400 mg/kg): 14%
ED50 (KB): 13 µg/mL (≈ 37.6 µM)
